Laboratory results taken from publication PMC4930114 (ACS infectious diseases, 2015).
Like-named read-outs stand apart in the source and are kept apart here.

Experiments:
[1] = molecular target: ROP18 (Toxoplasma gondii, UniProt Q2PAY2); test: biochemical
[2] = system: HepG2 hepatocarcinoma cells; settings: 10 μM (48 h stated for compound 10); cited from earlier work
[3] = system: RAW264.7 macrophages; test: Phase contrast microscopy of host cell morphology; type: cell-based, mouse; settings: 10 μM, in as little as 30 min; rounding up and vesiculation
[4] = system: RAW 264.7 macrophages; test: MTS-based cell growth assay; settings: Mus musculus, RAW264.7, 48 h, read-out: EC50 growth inhibition (MTS)
[5] = system: P. falciparum Dd2 strain (a multidrug resistant strain); settings: 2 μM, 48 h; cited from earlier work
[6] = system: P. falciparum 3D7 strain; settings: 2 μM, 48 h; cited from earlier work
[7] = system: ROP18 function in T. gondii infected RAW macrophages (Irga6 recruitment to PVM); test: Irga6; type: cell-based, Toxoplasma gondii; settings: 10 μM; for proportion of Irga6 positive vacuoles, visual scoring, Δrop18 parasites: Δrop18, IFN-γ-activated RAW macrophages; for amount of Irga6 recruitment, quantitative immunofluorescence, Δrop18 parasites: Δrop18, vs DMSO vehicle
Procedure, shortened: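 RAW264.7 macrophages on coverslips (10^5/well) primed 24 h with 100 U/ml mouse IFNγ plus 1 ng/ml LPS. RH Δku80 tachyzoites (wild type or rop18-disrupted) at 10^5/ml pretreated 30 min at 37°C with 10 μM test compound or 0.1% DMSO, then invaded 30 min. Formaldehyde-fixed, Triton-permeabilized, stained for TgAldolase and Irga6 (mAb 10D7). Irga6-positive vacuoles scored visually; intensity quantified over parasite/PVM region.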

[8] = system: P. falciparum; settings: 2 μM; cited from earlier work
[9] = system: RAW264.7 macrophages; test: LDH release cytotoxicity; type: cell-based, mouse; settings: 4 h incubation, 20 μM
[10] = system: TBK1; settings: 1 μM; ref GSK PKIS profiling (Table S1); cited from earlier work
[11] = system: MELK; settings: 1 μM; ref GSK PKIS profiling (Table S1); cited from earlier work
[12] = system: CDK2; settings: 0.1 μM; ref GSK PKIS profiling (Figure S5); cited from earlier work
[13] = system: PDGFRβ; settings: 0.1 μM; ref GSK PKIS profiling (Figure S5); cited from earlier work
[14] = system: CDK3/cyclinE; settings: 1 μM; ref GSK PKIS profiling (Table S1); cited from earlier work
[15] = system: PDGFRα; settings: 0.1 μM; ref GSK PKIS profiling (Figure S5); cited from earlier work
[16] = IC50 μM FL-8, substrate peptide FL-8, same assay conditions as primary screen
[17] = IC50 μM FL-E, substrate peptide FL-E, same assay conditions as primary screen

ROP18, sequence (Q2PAY2 98-554): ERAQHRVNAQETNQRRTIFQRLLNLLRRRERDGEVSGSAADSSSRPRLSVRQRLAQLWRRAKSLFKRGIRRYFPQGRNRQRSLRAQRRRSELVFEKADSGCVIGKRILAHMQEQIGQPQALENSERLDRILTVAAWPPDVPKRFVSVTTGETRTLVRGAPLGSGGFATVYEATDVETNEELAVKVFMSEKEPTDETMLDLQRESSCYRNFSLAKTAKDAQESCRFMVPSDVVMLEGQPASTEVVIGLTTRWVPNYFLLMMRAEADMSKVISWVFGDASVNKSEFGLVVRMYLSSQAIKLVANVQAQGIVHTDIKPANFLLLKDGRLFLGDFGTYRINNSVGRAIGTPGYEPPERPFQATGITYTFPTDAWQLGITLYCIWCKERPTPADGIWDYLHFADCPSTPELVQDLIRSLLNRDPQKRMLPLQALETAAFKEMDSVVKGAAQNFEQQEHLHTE

O=S1(=O)CCc2ccc(Nc3nc(NC4CCNC4)nc4ccnc(O)c34)cc21 (stereo not shown) [Compound 5, 4-[(1,1-dioxo-2,3-dihydrobenzothiophen-6-yl)amino]-2-(pyrrolidin-3-ylamino)pyrido[4,3-d]pyrimidin-5-ol]
IC50 [1, 16]: > 10 µM | IC50 [1, 17]: 4.02 µM

CS(=O)(=O)Cc1ccc(Nc2nccc(-c3c(-c4cccc(NC(=O)C5CCCCC5)c4)nn4ncccc34)n2)cc1 [Compound 9, <I>N</I>-[3-[3-[2-[4-(methylsulfonylmethyl)anilino]pyrimidin-4-yl]pyrazolo[1,5-b]pyridazin-2-yl]phenyl]cyclohexanecarboxamide]
IC50 [1, 16]: > 10 µM | IC50 [1, 17]: > 10 µM

CC(C)(CO)CNC(=O)c1ccc2c(c1)C(=NNc1ccc(S(N)(=O)=O)cc1)C(=O)N2 [Compound 3, 2-hydroxy-N-(3-hydroxy-2,2-dimethyl-propyl)-3-(4-sulfamoylphenyl)azo-1H-indole-5-carboxamide]
IC50 [1, 16]: 0.65 µM | IC50 [1, 17]: 0.19 µM

Cc1cccc(Nc2nc(NC3CCCCC3N)ncc2C(N)=O)c1 (stereo not shown) [Compound 13, 2-[(2-aminocyclohexyl)amino]-4-(3-methylanilino)pyrimidine-5-carboxamide]
IC50 [1, 16]: > 10 µM | IC50 [1, 17]: 6.66 µM

CS(=O)(=O)Cc1ccc(Nc2nccc(-c3c(-c4cccc(NC(=O)c5c(F)cccc5F)c4)nn4ccccc34)n2)cc1 [Compound 10, 2,6-difluoro-<I>N</I>-[3-[3-[2-[4-(methylsulfonylmethyl)anilino]pyrimidin-4-yl]pyrazolo[1,5-a]pyridin-2-yl]phenyl]benzamide]
IC50 [1, 16]: 2.83 µM | IC50 [1, 17]: 1 µM | growth inhibition of HepG2 cells [2]: 78% | morphological damage to the host cells [3]: rapid morphological damage | EC50 [4]: 1.3 µM | inhibition of Dd2 strain [5]: 75% | inhibition of 3D7 strain [6]: 99%

COc1ccc(NC(=O)Nc2nc(SCC(=O)C(C)(C)C)ns2)cc1 [Compound 11, 1-[3-(3,3-dimethyl-2-oxo-butyl)sulfanyl-1,2,4-thiadiazol-5-yl]-3-(4-methoxyphenyl)urea]
IC50 [1, 16]: > 10 µM | IC50 [1, 17]: 6.44 µM

NS(=O)(=O)c1ccc(NN=C2C(=O)Nc3ccc(C(=O)NCc4ccncc4)cc32)cc1 [Compound 4, 2-hydroxy-N-(4-pyridylmethyl)-3-(4-sulfamoylphenyl)azo-1H-indole-5-carboxamide]
IC50 [1, 16]: > 10 µM | IC50 [1, 17]: 2.66 µM

O=c1[nH]ccc2nc(NC3CCCNC3)nc(Nc3ccc(S(=O)(=O)N4CCOCC4)cc3)c12 (stereo not shown) [Compound 7, 4-(4-morpholinosulfonylanilino)-2-(3-piperidylamino)pyrido[4,3-d]pyrimidin-5-ol]
proportion of Irga6 positive vacuoles, visual scoring, wild type parasites ([7]; wild type (RH), IFN-γ-activated RAW macrophages, vs DMSO vehicle): did not result in a significant increase | amount of Irga6 recruitment, quantitative immunofluorescence, wild type parasites ([7]; wild type (RH), vs DMSO vehicle): no significant increase | proportion of Irga6 positive vacuoles, visual scoring, Δrop18 parasites ([7]; vs DMSO vehicle): caused a reduction | amount of Irga6 recruitment, quantitative immunofluorescence, Δrop18 parasites [7]: significantly lower | inhibition of P. falciparum growth [8]: > 95% | Ki [1]: 270 nM | IC50 [1, 16]: 0.4 µM | IC50 [1, 17]: 0.18 µM | growth inhibition of HepG2 cells [2]: 13% | EC50 [4]: 14.2 µM | increase in LDH release [9]: 12%

CC(C)COC(=O)c1ccc2c(c1)/C(=C/Nc1ccc(S(N)(=O)=O)cc1)C(=O)N2 [Compound 2, isobutyl 2-hydroxy-3-[(4-sulfamoylphenyl)iminomethyl]-1H-indole-5-carboxylate]
proportion of Irga6 positive vacuoles, visual scoring, Δrop18 parasites ([7]; vs DMSO vehicle): did not lead to a significant increase or decrease | amount of Irga6 recruitment, quantitative immunofluorescence, Δrop18 parasites [7]: did not lead to a significant increase or decrease | inhibition of TBK1 [10]: > 90% | inhibition of MELK [11]: > 90% | inhibition of CDK2 [12]: > 50% | Ki [1]: 130 nM | IC50 [1, 16]: 0.51 µM | IC50 [1, 17]: 0.29 µM | inhibition of PDGFRβ [13]: > 50% | EC50 [4]: 7.4 µM | inhibition of CDK3/cyclinE [14]: > 90% | inhibition of PDGFRα [15]: > 50%

NS(=O)(=O)CCc1cccc(Nc2nccc(-c3c(-c4cccc(NC(=O)c5c(F)cccc5F)c4)nn4ccccc34)n2)c1 [Compound 8, 2,6-difluoro-<I>N</I>-[3-[3-[2-[3-(2-sulfamoylethyl)anilino]pyrimidin-4-yl]pyrazolo[1,5-a]pyridin-2-yl]phenyl]benzamide]
IC50 [1, 16]: 0.63 µM | IC50 [1, 17]: 0.94 µM

NS(=O)(=O)c1ccc(N/C=C2\C(=O)Nc3ccc4ncsc4c32)cc1 [Compound 1, 4-[(7-hydroxy-6H-pyrrolo[2,3-g][1,3]benzothiazol-8-yl)methyleneamino]benzenesulfonamide]
IC50 [1, 16]: 1.21 µM | IC50 [1, 17]: 2.48 µM

Oc1nccc2nc(NC3CCNC3)nc(Nc3cc(Cl)cc(Cl)c3)c12 (stereo not shown) [Compound 6, 4-(3,5-dichloroanilino)-2-(pyrrolidin-3-ylamino)pyrido[4,3-d]pyrimidin-5-ol]
IC50 [1, 16]: > 10 µM | IC50 [1, 17]: 7.49 µM

C[C@]12O[C@H](C[C@]1(O)CO)n1c3ccccc3c3c4c(c5c6ccccc6n2c5c31)CNC4=O [Compound 14, (5S,6S,8R)-6-hydroxy-6-(hydroxymethyl)-5-methyl-5,6,7,8,14,15-hexahydro-13H-16-oxa-4b,8a,14-triaza-5,8-methanodibenzo[b,h]cycloocta[jkl]cyclopenta[e]-as-indacen-13-one, reference compound]
IC50 [1]: 0.16 µM
